Assay results published in ChEMBL document CHEMBL1153250, “Discovery and SAR of novel, potent and selective hexahydrobenzonaphthyridinone inhibitors of poly(ADP-ribose)polymerase-1 (PARP-1)” (Bioorg Med Chem Lett, 2010).
Activity calls are given as the source filed them. The rule behind the calls is not given here.

Experiments:
[1] = molecular target: T1, Poly [ADP-ribose] polymerase 1 (Homo sapiens, UniProt P09874); assay: Inhibition of human PARP1 by scintillation proximity assay
[2] = molecular target: T1, Poly [ADP-ribose] polymerase 1; assay: Inhibition of PARP1 in human HeLa cells assessed as inhibition of hydrogen peroxide-induced poly(ADP-ribosyl)ation; type: cell-based
[3] = Intrinsic clearance in rat liver microsomes; type: ADME, Microsome
[4] = molecular target: T2, Poly [ADP-ribose] polymerase 2 (Homo sapiens, UniProt Q9UGN5); assay: Inhibition of PARP2 at 1 uM
T2 sequence (Q9UGN5 whole entry): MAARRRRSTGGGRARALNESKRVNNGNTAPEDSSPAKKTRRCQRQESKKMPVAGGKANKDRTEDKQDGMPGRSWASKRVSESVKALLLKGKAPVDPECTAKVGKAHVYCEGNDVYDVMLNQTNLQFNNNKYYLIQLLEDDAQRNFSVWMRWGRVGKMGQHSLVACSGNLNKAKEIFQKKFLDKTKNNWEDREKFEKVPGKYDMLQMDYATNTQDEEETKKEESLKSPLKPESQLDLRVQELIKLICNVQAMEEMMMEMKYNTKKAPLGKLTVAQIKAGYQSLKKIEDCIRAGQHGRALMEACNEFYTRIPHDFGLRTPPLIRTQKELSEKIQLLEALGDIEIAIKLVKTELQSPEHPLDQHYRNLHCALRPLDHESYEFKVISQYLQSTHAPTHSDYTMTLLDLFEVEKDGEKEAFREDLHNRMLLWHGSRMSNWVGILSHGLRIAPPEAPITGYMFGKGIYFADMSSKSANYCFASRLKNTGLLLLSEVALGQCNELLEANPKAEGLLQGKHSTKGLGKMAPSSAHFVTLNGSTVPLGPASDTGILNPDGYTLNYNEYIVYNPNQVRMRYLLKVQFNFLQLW

[5] = molecular target: T1, Poly [ADP-ribose] polymerase 1; assay: Inhibition of human PARP1 at 1 uM by scintillation proximity assay
[6] = Inhibition of Tankyrase at 1 uM
[7] = molecular target: T2, Poly [ADP-ribose] polymerase 2; assay: Inhibition of PARP2
Rattus norvegicus = assay: Volume of distribution in rat at 3 mg/kg, iv and po; type: ADME, organism-based; design: dose 3 mg/kg, route oral; conditions: in vivo
In short: (§1)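 Rats received the compound both intravenously and orally, each at 3 mg/kg. Reported PK parameters are half-life (h), volume of distribution (L/kg), clearance (ml/min/kg), oral bioavailability (%F) and oral AUC (μM h).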

[8] = Inhibition of Cytochrome P450 at 10 uM; type: ADME
[9] = molecular target: T3, Poly [ADP-ribose] polymerase tankyrase-1 (Homo sapiens, UniProt O95271); assay: Inhibition of Tankyrase 1
T3 sequence (O95271 whole entry): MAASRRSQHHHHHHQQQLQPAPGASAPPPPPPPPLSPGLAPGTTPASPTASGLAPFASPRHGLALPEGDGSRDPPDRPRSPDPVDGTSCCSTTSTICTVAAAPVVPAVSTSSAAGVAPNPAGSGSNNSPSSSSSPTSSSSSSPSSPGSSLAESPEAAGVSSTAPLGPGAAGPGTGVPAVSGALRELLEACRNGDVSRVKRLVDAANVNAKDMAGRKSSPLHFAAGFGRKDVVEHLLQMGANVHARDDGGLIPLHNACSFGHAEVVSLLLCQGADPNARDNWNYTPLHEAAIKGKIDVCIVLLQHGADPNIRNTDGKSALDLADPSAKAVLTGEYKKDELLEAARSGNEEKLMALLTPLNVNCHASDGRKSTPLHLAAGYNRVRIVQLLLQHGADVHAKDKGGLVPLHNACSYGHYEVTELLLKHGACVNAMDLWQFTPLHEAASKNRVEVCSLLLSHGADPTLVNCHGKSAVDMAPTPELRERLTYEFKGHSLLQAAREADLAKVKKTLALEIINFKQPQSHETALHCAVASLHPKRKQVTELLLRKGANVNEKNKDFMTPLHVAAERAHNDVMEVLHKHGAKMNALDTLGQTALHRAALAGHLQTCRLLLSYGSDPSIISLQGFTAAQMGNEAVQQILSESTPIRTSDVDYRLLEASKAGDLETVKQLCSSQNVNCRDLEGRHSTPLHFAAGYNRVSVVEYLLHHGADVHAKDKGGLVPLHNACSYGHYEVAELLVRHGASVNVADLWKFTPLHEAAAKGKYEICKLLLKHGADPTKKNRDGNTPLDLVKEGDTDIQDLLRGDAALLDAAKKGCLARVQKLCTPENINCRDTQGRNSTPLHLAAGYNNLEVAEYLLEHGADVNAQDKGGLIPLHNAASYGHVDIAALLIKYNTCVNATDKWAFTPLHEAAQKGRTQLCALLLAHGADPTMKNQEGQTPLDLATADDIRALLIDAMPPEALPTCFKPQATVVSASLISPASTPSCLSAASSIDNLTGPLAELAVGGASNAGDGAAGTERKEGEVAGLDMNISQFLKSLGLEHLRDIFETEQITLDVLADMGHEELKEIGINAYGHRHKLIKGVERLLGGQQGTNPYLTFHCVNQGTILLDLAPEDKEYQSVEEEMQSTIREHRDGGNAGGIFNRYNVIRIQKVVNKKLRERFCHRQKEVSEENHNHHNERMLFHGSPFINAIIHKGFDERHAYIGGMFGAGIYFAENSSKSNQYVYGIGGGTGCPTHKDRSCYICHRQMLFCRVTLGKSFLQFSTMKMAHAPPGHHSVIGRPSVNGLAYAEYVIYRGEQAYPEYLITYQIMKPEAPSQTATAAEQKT

[10] = molecular target: Voltage-gated inwardly rectifying potassium channel KCNH2 (Homo sapiens, UniProt Q12809); assay: Binding affinity to potassium channel IKr at 10 uM
Voltage-gated inwardly rectifying potassium channel KCNH2, sequence (Q12809 whole entry): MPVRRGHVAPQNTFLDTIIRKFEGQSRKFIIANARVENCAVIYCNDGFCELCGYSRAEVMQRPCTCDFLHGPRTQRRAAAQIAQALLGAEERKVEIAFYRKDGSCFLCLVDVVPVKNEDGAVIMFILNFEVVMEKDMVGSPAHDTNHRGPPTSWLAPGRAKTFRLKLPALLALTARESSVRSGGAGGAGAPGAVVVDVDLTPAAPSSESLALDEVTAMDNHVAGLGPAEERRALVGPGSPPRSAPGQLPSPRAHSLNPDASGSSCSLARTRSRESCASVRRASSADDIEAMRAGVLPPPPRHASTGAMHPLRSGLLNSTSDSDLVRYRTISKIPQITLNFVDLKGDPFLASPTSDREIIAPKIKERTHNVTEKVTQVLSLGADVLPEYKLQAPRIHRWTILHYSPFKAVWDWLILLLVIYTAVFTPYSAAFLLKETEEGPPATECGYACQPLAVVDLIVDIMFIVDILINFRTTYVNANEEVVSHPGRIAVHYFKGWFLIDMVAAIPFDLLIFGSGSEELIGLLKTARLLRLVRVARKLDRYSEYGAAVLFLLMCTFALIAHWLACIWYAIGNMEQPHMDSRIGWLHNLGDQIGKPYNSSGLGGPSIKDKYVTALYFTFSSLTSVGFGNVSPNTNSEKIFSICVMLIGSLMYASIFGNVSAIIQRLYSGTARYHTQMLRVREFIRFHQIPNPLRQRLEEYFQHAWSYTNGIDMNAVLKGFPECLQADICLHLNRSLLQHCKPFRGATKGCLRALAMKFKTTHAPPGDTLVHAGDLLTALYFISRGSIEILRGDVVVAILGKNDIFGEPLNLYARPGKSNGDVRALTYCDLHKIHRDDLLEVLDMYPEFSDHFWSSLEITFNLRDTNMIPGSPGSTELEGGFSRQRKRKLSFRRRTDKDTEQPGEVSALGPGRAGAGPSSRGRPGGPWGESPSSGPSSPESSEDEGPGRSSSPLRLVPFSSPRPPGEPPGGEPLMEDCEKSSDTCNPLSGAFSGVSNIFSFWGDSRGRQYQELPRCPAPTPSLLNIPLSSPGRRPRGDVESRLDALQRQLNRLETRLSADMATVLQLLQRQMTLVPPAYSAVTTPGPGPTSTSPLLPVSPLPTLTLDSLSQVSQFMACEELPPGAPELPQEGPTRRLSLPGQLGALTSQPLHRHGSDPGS

[11] = Half life in rat at 3 mg/kg, iv and po; type: ADME, organism-based; design: dose 3 mg/kg, route oral; conditions: in vivo; in short: as §1
[12] = molecular target: Protein mono-ADP-ribosyltransferase PARP4 (Homo sapiens, UniProt Q9UKK3); assay: Inhibition of VPARP
Protein mono-ADP-ribosyltransferase PARP4, sequence (Q9UKK3 whole entry): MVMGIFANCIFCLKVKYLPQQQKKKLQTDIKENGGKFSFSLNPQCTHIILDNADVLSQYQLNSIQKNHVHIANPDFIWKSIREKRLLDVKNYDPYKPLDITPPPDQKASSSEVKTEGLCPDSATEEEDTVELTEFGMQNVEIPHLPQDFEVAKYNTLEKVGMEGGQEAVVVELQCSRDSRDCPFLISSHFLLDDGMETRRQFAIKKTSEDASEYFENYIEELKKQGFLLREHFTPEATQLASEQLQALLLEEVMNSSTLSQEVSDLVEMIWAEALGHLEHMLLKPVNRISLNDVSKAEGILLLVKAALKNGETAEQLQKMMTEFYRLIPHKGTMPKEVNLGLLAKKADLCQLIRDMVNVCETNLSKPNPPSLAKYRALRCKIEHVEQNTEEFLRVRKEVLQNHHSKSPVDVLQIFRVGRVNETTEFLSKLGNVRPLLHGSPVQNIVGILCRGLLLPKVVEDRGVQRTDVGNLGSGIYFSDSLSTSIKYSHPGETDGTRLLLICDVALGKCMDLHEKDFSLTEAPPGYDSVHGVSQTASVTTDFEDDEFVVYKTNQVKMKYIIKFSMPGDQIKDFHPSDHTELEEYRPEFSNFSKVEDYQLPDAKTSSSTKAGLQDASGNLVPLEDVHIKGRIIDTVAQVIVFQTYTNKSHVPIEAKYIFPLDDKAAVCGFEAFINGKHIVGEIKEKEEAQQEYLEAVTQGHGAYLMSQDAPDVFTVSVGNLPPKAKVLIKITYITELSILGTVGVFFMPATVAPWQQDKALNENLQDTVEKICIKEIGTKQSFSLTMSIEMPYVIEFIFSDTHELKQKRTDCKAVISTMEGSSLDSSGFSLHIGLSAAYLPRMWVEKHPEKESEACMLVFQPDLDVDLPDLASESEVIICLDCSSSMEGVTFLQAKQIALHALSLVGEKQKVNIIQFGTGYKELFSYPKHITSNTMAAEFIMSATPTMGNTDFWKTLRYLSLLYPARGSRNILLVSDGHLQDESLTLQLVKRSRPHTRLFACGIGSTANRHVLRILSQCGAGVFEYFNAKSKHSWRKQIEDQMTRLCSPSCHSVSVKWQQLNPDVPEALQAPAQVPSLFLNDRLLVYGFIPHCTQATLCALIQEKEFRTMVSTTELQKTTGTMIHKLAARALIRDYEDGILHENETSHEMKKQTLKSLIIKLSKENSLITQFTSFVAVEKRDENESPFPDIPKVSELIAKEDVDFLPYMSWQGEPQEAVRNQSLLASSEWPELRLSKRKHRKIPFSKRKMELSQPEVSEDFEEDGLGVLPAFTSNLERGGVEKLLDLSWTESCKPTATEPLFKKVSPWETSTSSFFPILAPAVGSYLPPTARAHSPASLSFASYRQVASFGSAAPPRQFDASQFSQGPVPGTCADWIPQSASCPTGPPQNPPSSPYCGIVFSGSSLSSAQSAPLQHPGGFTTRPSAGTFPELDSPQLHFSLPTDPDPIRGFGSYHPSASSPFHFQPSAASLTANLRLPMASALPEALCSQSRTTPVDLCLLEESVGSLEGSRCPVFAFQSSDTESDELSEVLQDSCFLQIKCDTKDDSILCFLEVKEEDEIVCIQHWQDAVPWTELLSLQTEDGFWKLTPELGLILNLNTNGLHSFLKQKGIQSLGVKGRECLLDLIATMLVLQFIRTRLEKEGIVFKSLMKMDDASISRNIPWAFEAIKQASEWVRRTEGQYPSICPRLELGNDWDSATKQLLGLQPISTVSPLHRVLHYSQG

[13] = molecular target: T4, Protein mono-ADP-ribosyltransferase PARP3 (Homo sapiens, UniProt Q9Y6F1); assay: Inhibition of PARP3
T4 sequence (Q9Y6F1 whole entry): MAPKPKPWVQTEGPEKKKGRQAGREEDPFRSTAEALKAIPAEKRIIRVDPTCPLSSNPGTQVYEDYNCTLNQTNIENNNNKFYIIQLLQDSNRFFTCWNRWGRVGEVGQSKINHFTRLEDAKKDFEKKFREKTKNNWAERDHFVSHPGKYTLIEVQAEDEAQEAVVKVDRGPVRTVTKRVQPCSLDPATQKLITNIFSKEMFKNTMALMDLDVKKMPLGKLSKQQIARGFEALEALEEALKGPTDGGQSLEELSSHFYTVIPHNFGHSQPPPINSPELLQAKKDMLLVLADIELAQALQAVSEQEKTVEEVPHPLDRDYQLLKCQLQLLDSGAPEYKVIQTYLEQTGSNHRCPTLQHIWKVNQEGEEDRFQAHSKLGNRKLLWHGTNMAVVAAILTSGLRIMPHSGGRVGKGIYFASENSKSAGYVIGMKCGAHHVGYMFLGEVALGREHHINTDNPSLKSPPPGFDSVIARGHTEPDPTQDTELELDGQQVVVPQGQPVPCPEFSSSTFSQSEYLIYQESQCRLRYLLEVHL

T1 sequence (P09874 whole entry): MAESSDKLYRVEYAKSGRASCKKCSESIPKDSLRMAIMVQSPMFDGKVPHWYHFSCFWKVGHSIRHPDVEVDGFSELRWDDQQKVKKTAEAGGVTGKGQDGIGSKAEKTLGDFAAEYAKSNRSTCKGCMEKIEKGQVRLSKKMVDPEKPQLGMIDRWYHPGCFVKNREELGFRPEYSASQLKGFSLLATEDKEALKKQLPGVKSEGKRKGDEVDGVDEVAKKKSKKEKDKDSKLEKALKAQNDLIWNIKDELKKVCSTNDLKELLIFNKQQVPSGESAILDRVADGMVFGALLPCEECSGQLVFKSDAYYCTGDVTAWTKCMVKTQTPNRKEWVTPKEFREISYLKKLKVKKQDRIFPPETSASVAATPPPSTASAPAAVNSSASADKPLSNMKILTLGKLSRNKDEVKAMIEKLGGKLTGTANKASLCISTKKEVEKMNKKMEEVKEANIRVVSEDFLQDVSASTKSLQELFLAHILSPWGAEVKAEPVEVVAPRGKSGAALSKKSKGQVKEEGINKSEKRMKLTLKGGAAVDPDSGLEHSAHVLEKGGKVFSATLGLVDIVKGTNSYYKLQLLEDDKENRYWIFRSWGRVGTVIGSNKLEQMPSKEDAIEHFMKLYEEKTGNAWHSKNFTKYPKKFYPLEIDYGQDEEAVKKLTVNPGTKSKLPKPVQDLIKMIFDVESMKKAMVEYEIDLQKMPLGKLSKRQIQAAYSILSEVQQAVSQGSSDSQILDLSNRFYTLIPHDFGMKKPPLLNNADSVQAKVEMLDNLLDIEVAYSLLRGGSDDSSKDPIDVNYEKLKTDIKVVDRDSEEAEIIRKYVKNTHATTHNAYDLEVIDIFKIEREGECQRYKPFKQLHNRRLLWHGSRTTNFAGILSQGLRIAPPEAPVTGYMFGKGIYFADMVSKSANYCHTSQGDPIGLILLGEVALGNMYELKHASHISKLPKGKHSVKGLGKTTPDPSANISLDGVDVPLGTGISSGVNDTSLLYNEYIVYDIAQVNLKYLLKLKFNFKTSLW

| Structure (SMILES) | IC50 [1] [nM] | EC50 [2] [nM] | also measured |
| --- | --- | --- | --- |
| O=C1NCC2c3c(cccc31)CCN2C(=O)c1ccccc1 (stereo not given) | 4 | 840 | – |
| Cc1csc(CC(=O)N2CCc3cccc4c3C2CNC4=O)n1 (stereo not given) | 6 | 2900 | – |
| O=C1NCC2c3c(cccc31)CCN2C(=O)Cc1ccc(Br)cc1 (stereo not given) | 7 | 200 | – |
| O=C1NCC2c3c(cccc31)CCN2C(=O)CN1CCCCC1 (stereo not given) | 6 | 280 | microsomal CLint [3]: 18 µL/min/mg |
| O=C1NCC2c3c(cccc31)CCN2C(=O)c1ccc(Cl)cc1 (stereo not given) | 7 | 260 | – |
| O=C1NCC2c3c(cccc31)CCN2C(=O)c1cccc(Cl)c1 (stereo not given) | 37 | – | – |
| Cc1c(CC(=O)N2CCc3cccc4c3C2CNC4=O)sc2ccccc12 (stereo not given) | 13 | 1300 | – |
| O=C1NCC2c3c(cccc31)CCN2C(=O)[C@@H]1CCCN1 (stereo not given in full) | 4 | 180 | – |
| O=C1NCC2c3c(cccc31)CCN2C(=O)Nc1ccccc1 (stereo not given) | 11 | 1100 | – |
| O=C1NCC2c3c(cccc31)CCN2S(=O)(=O)Cc1ccccc1 (stereo not given) | 83 | 2700 | – |
| O=C1NCC2c3c(cccc31)CCN2C(=O)Cc1cccc(Cl)c1 (stereo not given) | 5 | 1100 | – |
| O=C(O)CCCC(=O)N1CCc2cccc3c2C1CNC3=O (stereo not given) | 15 | 5000 | – |
| O=C1NCC2c3c(cccc31)CCN2C(=O)Cc1ccccc1 (stereo not given) | 8 | 230 | – |
| CC(=O)N1CCC[C@H]1C(=O)N1CCc2cccc3c2C1CNC3=O (stereo not given in full) | 14 | 2800 | – |
| CN(C)C(=O)CCC(=O)N1CCc2cccc3c2C1CNC3=O (stereo not given) | 9 | 2800 | – |
| N#Cc1ccc(CC(=O)N2CCc3cccc4c3C2CNC4=O)cc1 (stereo not given) | 9 | 200 | – |
| COc1ccccc1CC(=O)N1CCc2cccc3c2C1CNC3=O (stereo not given) | 27 | 1700 | – |
| O=C1NCC2c3c(cccc31)CCN2C(=O)Cc1ccccn1 (stereo not given) | 13 | 230 | – |
| O=C1NCC2c3c(cccc31)CCN2C(=O)NCc1ccccc1 (stereo not given) | 12 | 690 | – |
| O=C1CC2NCCc3cccc(c32)N1 (stereo not given) | – | – | inhibition [4]: inactive; inhibition [5]: inactive |
| O=C1NCC2c3c(cccc31)CCN2Cc1ccccc1 (stereo not given) | 190 | 5200 | – |
| O=C1NCC2c3c(cccc31)CCN2C(=O)Oc1ccccc1 (stereo not given) | 9 | 1400 | – |
| O=C1NCC2c3c(cccc31)CCN2C(=O)c1cccc(C(=O)N2CCCNCC2)c1 (stereo not given) | 50 | – | – |

| Structure (SMILES) | IC50 [1] [nM] | EC50 [2] [nM] | also measured |
| --- | --- | --- | --- |
| COc1ccc(CC(=O)N2CCc3cccc4c3C2CNC4=O)cc1 (stereo not given) | 6 | 160 | – |
| O=C1NCC2c3c(cccc31)CCN2C(=O)c1ccccc1Cl (stereo not given) | 35 | – | – |
| O=C1NCC2c3c(cccc31)CCN2C(=O)CN1CCC(c2ccccc2)CC1 (stereo not given) | 0.5 | 410 | – |
| O=C1NCC2c3c(cccc31)CCN2C(=O)c1ccc(C(=O)N2CCCNCC2)cc1 (stereo not given) | 130 | – | – |
| CCN(CC)Cc1ccc(C(=O)N2CCc3cccc4c3C2CNC4=O)cc1 (stereo not given) | 13 | 310 | – |
| O=C1NCC2NCCc3cccc1c32 (stereo not given) | 140 | – | inhibition [6]: 11% |
| O=C1NCC2c3c(cccc31)CCN2C(=O)Cc1ccncc1 (stereo not given) | 10 | 4600 | – |
| O=C1NCC2c3c(cccc31)CCN2C(=O)Cc1ccc(Cl)cc1 (stereo not given) | 5 | 650 | – |
| O=C1NCC2c3c(cccc31)CCN2C(=O)OCc1ccccc1 (stereo not given) | 14 | 130 | – |
| O=C1NCC2c3c(cccc31)CCN2C(=O)C1CNC1 (stereo not given) | 1 | 660 | – |
| Cn1cc(CCC(=O)N2CCc3cccc4c3C2CNC4=O)cn1 (stereo not given) | 14 | 420 | – |
| O=C1NCC2c3c(cccc31)CCN2C(=O)C1CCCC1 (stereo not given) | 11 | 550 | – |
| O=C1NCC2c3c(cccc31)CCN2C(=O)CCc1ccccc1 (stereo not given) | 4 | 350 | – |
| COc1cccc(CC(=O)N2CCc3cccc4c3C2CNC4=O)c1 (stereo not given) | 5 | 1200 | – |
| O=C1NCC2c3c(cccc31)CCN2C(=O)Cc1ccccc1Cl (stereo not given) | 16 | 900 | – |
| O=C1NCC2c3c(cccc31)CCN2C(=O)Cc1ccc(OCc2ccccc2)cc1 (stereo not given) | 16 | 580 | – |
| CN1CCN(CC(=O)N2CCc3cccc4c3C2CNC4=O)CC1 (stereo not given) | 97 | 3500 | – |
| O=C1NCC2c3c(cccc31)CCN2C(=O)CN1CCN(c2ccccc2)CC1 (stereo not given) | 11 | 440 | – |
| O=C1NCC2c3c(cccc31)CCN2C(=O)C1CCNC1 (stereo not given) | 1 | 3200 | – |
| O=C1NCC2c3c(cccc31)CCN2C(=O)CCn1cnc2ccccc21 (stereo not given) | 1 | 1600 | – |
| Nc1cccc2c1CCNC2=O | 0.5 | – | – |
| O=C1NCC2c3c(cccc31)CCN2C(=O)CCc1cnccn1 (stereo not given) | 6 | 330 | IC50 [7]: 1 nM; microsomal CLint [3]: 24 µL/min/mg; Vd (Rattus norvegicus): 2 L/kg; Activity [8]: Not Active; IC50 [9]: 2000 nM; Activity [10]: Not Active; half-life [11]: 1.2 h; IC50 [12]: 660 nM; IC50 [13]: 70 nM |
